Results from ChEMBL document CHEMBL1145544, “Probing distal regions of the A2B adenosine receptor by quantitative structure-activity relationship modeling of known and novel agonists” (J Med Chem, 2008).

Legend:
[1] = molecular target: T1, Adenosine receptor A2b (Homo sapiens) (UniProt P29275); test: Agonist activity human adenosine A2B receptor expressed in CHO cells assessed as stimulation of adenylate cyclase relative to NECA; format: functional, cell-based
T1 sequence (whole entry): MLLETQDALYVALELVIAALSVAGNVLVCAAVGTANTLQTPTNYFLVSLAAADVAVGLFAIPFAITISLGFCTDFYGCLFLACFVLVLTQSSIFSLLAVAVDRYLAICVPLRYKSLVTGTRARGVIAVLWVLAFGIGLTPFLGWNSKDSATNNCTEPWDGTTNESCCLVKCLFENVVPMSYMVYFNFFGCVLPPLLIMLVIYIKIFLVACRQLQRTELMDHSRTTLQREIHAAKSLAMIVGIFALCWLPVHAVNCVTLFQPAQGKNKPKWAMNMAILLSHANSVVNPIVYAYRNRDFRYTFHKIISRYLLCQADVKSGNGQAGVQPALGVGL
In short: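 Stably transfected CHO cells; cAMP accumulation by enzyme immunoassay kit. Relative potency computed as pEC50(compound) minus pEC50(NECA) determined in the same publication.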

Adenosine receptor A2a [2] = molecular target: T2, Adenosine receptor A2a (Homo sapiens, UniProt P29274); test: Displacement of [3H]CGS-21680 from human adenosine A2A receptor expressed in HEK293 cells at 10 uM; format: cell-based
T2 sequence (P29274 whole entry): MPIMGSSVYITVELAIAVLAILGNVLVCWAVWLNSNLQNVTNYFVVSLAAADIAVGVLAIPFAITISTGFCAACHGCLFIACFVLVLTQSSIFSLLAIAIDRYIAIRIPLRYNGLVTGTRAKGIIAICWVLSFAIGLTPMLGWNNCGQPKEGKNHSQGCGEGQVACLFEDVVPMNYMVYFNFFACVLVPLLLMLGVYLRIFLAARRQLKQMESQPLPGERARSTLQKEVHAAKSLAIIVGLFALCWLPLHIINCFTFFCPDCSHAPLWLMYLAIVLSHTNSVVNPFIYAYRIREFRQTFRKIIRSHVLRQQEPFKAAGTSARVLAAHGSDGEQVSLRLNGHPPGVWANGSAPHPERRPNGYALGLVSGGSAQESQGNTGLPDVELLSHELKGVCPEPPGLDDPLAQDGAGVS
In short: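 HEK293 membranes expressing receptor; [3H]CGS21680 final 10 nM in 50 mM Tris-HCl pH 7.4, 10 mM MgCl2, 1 h at 25 °C; nonspecific defined by 10 μM NECA; filtration, scintillation counting; percent displacement recorded at single 10 μM concentration.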

Adenosine receptor A2b = molecular target: T3, Adenosine receptor A2b (Homo sapiens, UniProt P29275); test: Agonist activity at human adenosine A2B receptor expressed in CHO cells assessed as stimulation of adenylate cyclase; format: functional, cell-based
T3 sequence (P29275 whole entry): T1 sequence (whole entry)
In short: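 Stably transfected CHO cells; cAMP accumulation quantified by enzyme immunoassay kit per manufacturer's manual; EC50 derived.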

Adenosine receptor A1 = molecular target: T4, Adenosine receptor A1 (Homo sapiens, UniProt P30542); test: Displacement of [3H]CCPA from human adenosine A1 receptor expressed in CHO cells; format: cell-based
T4 sequence (P30542 whole entry): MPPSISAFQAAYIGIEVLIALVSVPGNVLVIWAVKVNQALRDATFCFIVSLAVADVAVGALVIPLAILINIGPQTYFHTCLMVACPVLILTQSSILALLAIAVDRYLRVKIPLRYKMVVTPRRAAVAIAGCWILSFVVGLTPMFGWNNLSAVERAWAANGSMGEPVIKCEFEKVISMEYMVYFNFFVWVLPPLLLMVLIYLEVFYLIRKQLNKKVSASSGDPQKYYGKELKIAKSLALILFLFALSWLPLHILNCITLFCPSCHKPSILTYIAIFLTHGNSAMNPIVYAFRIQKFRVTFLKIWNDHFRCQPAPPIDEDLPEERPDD

Adenosine receptor A2a [3] = molecular target: T2, Adenosine receptor A2a; test: Displacement of [3H]CGS-21680 from human adenosine A2A receptor expressed in HEK293 cells; format: cell-based
[4] = molecular target: T5, Adenosine receptor A1 (Homo sapiens) (UniProt P30542); test: Displacement of [3H]CCPA from human adenosine A1 receptor expressed in CHO cells at 10 uM; format: cell-based
T5 sequence (whole entry): T4 sequence (P30542 whole entry)
In short: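 CHO membranes expressing receptor; [3H]CCPA final 1.0 nM, Tris-HCl 50 mM pH 7.4 with 10 mM MgCl2, 1 h at 25 °C; nonspecific with 10 μM NECA; filtration and scintillation counting; percent displacement at single 10 μM test concentration.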

| Compound | Activity [1] | Activity (Adenosine receptor A2a [2]) [%] | EC50 (Adenosine receptor A2b) [nM] | Ki (Adenosine receptor A1) [nM] | Ki (Adenosine receptor A2a [3]) [nM] | Activity [4] [%] |
| --- | --- | --- | --- | --- | --- | --- |
| O=C(COc1ccc(Nc2nc(OCCc3c[nH]c4cc(Br)ccc34)nc3c2ncn3[C@@H]2O[C@H](CO)[C@@H](O)[C@H]2O)cc1)N1CCCC1 | -0.838 | 46 | 965 | 420 |  |  |
| NNc1nc(OCCc2c[nH]c3cc(Br)ccc23)nc2c1ncn2[C@@H]1O[C@H](CO)[C@@H](O)[C@H]1O | -0.0944 |  | 174 | 350 | 2050 |  |
| O=C(COc1ccc(Nc2nc(OCCc3c[nH]c4cc(Br)ccc34)nc3c2ncn3[C@@H]2O[C@H](CO)[C@@H](O)[C@H]2O)cc1)Nc1ccccc1 | -0.0092 |  | 143 | 370 | 1150 |  |
| O=C(NNc1nc(OCCc2c[nH]c3cc(Br)ccc23)nc2c1ncn2[C@@H]1O[C@H](CO)[C@@H](O)[C@H]1O)c1ccco1 | -0.315 | 40 | 289 |  |  | 29 |
